High-throughput results (PubChem BioAssay)
An excerpt weighted towards active compounds, which were near 9.5% of everything screened.
M1 antag = M1 muscarinic receptor (rat) antagonism; B-score at 10 µM; P08482; hit rate 3.4% among 64,000; CHO-M1 cells, Fluo-4 calcium, ACh EC80 antagonist mode; stronger effect = lower value;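 active means calcium fluorescence response, raw or row-and-column corrected B-score, differing from the plate sample mean either way at a set confidence level, mostly lower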
Target sequence (P08482 whole entry, looked up): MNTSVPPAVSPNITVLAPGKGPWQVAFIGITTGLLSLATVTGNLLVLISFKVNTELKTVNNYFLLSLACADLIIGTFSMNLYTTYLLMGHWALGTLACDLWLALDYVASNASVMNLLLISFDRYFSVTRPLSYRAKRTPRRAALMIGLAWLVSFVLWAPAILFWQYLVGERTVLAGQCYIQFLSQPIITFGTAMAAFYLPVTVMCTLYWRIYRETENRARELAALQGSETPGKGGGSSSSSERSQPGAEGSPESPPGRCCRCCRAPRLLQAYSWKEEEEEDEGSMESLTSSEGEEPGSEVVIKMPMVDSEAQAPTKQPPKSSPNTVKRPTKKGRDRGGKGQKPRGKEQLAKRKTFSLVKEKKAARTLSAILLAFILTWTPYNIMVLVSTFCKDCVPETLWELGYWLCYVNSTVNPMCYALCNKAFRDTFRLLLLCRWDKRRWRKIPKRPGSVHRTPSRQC
D1 mod = allosterically modulates the human D1 dopamine receptor; B-score at 10 µM; P21728; hit rate 5.9% among 58,000; HEK293 D1, CRE-luciferase, dopamine EC30 potentiation; actives deviate in either direction; AID 641;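 active means luminescence count or its row- and column-corrected plate score outside the 99.7% band of the plate's sample wells, on either side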
Htt clearance = compounds clearing mutant huntingtin protein; HeLa Exon1htt(103Q)mCFP, aggregate imaging; zero = plate's median compound well; inhibition, % at 1.5 µM; hit rate 0.42% among 47,000; AID 853;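 active means inhibition of aggregate fluorescence above about 70%, also judged a hit by eye on the cell image, limit read from the data, passing the limit was not always enough; inconclusive means no rule stated for this call; inactive means not judged a hit on image review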;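 further: cells exposed to compound for three days before fixation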
M1 agonist = activates the M1 muscarinic receptor. CHO-M1 cells, Fluo-4 calcium fluorescence, agonist mode; stronger effect = higher value. B-score at 10 µM. hit rate 3% among 64,000. AID 626;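 active means fluorescence rise, raw or as B-score row- and column-corrected plate score, outside the 99.7% band of its plate's samples, either direction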
Jurkat viability = cytotoxicity toward Jurkat cells | Jurkat E6.1 viability, ATP luminescence, 48 h | inhibition, % at 4 µM | hit rate 1.2% among 56,000 | AID 463;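 active means inhibition above the mean inhibition of all tested compounds plus 3 SD, cut at about 28% in these data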
HEK293 NFkB inh = inhibitors of the PMA/ionomycin-induced NF-kB reporter in HEK293 cells | HEK-293 NF-kB luciferase reporter, luminescence | inhibition, % at 3 µM | hit rate 0.21% among 62,000;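 active means inhibition above the mean of all tested compounds plus 3 SD, cut at about 40% in these data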;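 further: 0% = stimulated DMSO wells and 100% = 10 µM reference inhibitor 5653914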
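Timing: 1 h pretreatment, 16 h stimulation, 37 °C; system: HEK-293 cells with stable firefly luciferase reporter driven by four HIV NF-kB elements; doses: 3 µM once, 0.30% DMSO; measured by: luciferase luminescence; control set: DMSO and 10 µM reference inhibitor; repeats: single test; reagent: PMA plus ionomycin mix as NF-kB-activating stimulus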
* = called active by the depositor; ? = inconclusive; nt = no result given.

SMILES	M1 antag	D1 mod	Htt clearance	M1 agonist	Jurkat viability	HEK293 NFkB inh
CCn1c(SCC(=O)Nc2cccc(C)n2)nnc1-c1ccco1	0.02	-0.36	nt	-0.31	-6	-1
O=C(NCc1ccc2c(c1)OCO2)c1ccc(S(=O)(=O)NCC2CCCO2)cc1 (centres undefined)	nt	-0.051	nt	nt	14	22
COc1cccc(/C=N/n2c(SC)nnc2-c2ccccc2)c1O	-1	-2.3	nt	7.2*	68*	7
CN1CCN(Cc2cc(COCc3ccccc3)c3cccnc3c2O)CC1	-1.2	0.4	nt	-0.17	36*	30
CCc1nn2cc(-c3ccccc3)nc2s1	0.68	-8.3*	nt	0.17	-3	-4
COCc1cc(C)nc2sc(C(=O)Nc3nccs3)c(N)c12	-2	0.59	nt	1.2	-4	-9
CCOC(=O)C(C)Oc1cccc2c(=O)n(CC(=O)NCc3ccc4c(c3)OCO4)ccc12 (centres undefined)	1	1.1	36	1.9	87*	34
Cc1nc2cccc(C(=O)NCc3ccccc3)c2o1	-0.19	nt	1	-0.034	12	7
CCN(CC)S(=O)(=O)c1ccc(/C(O)=C(\C#N)c2nc3ccccc3n2C)cc1	-0.11	-2.2*	-9	2.1	0	11
Cc1ccc2cc(C#N)c(NCc3ccco3)nc2c1	-0.17	6.7*	39	0.73	12	16
Cc1cc(NC(=O)c2cc(C(C)C)on2)nn1Cc1ccc(Cl)cc1	nt	nt	-7	nt	nt	nt
CCOC(=O)c1[nH]c(C)c(C(=O)Nc2ccccc2F)c1C	-0.16	0.97	-326	1.2	89*	4
CCCn1c(=O)c2ccccc2n2c(SCC(=O)c3cc(C)n(CCOC)c3C)nnc12	-0.16	2.2*	nt	-0.61	-5	-1
COc1ccccc1OC(=O)c1ccc(SC)cc1OC	-0.57	-0.059	23	-0.56	0	-2
O=C(O)CCC(=O)N1CCc2cc(S(=O)(=O)NC3CCCc4ccccc43)ccc21 (centres undefined)	0.92	0.8	nt	0.23	-3	10
C=C(C)Cn1c(CCCNC(=O)C(C)(C)C)nc2ccccc21	1	-0.34	-3	-0.015	nt	14
COc1ccccc1NC(=O)c1ccc(NC(=O)CSc2nnnn2C)cc1	-0.37	0.51	9	0.14	-3	11
Cc1cccc(-c2c3c(=O)n(C)c(=O)n(C)c3c3nnc4ccccc4n23)c1	-0.85	2.2	8	5.2*	2	2
O=C(Cn1cc2c(n1)CCCC2)NCCCN1CCN(c2ccccc2F)CC1	-1.4	-3.1*	-104	-1.1	0	12
N#Cc1c(NC(=O)CSc2nc(N)cc(=O)[nH]2)sc2c1CCCCCC2	-0.12	-0.56	nt	-0.0036	56*	11
Cc1ccc(S(=O)(=O)n2nc(-c3ccco3)nc2SCc2ccccc2)cc1	-1.2	0.0023	45	2.2*	-1	-1
Cc1ccc(C)c(SCC(=O)Nc2nnc(-c3ccccc3)o2)c1	0.0013	0.34	-7	17*	5	15
c1ccc2oc(CCc3nc4ccccc4o3)nc2c1	-0.35	-0.38	nt	0.041	-6	10
CCCCN1C2=NCCCN2c2cc(C)c(C)cc21	1.2	-3.4*	nt	-0.0058	7	-21
Cc1nc2ncnn2c(C)c1CCC(=O)N1CCOCC1	-0.4	nt	-17	-0.12	-3	6
SMILES	M1 antag	D1 mod	Htt clearance	M1 agonist	Jurkat viability	HEK293 NFkB inh
O=C(C1CC1)N1CCC(c2nc(-c3ccc(S(=O)(=O)NCC4CCCO4)cc3)no2)CC1 (centres undefined)	0.48	-0.67	-14	-1.2	52*	26
O=C(c1coc(=O)c2ccccc12)N1CCN(Cc2ccccc2)CC1	0.15	-1.7	nt	0.54	8	9
CCNc1nc(Oc2ccc(=O)n(-c3ccccc3)n2)nc(N(C)C)n1	nt	nt	-11	nt	nt	nt
Cc1cccc(C(=O)NC2CCN(C(=O)N3CCOCC3)CC2)c1	nt	nt	10	nt	nt	nt
Cc1nc(N)sc1-c1csc(Nc2ccccn2)n1	-1	-6*	10	-0.37	-1	-2
O=C(Nc1nnc(-c2cccs2)o1)c1cccc(C(F)(F)F)c1	-0.74	0.85	nt	2.8	64*	0
CC(=O)NC(c1ccco1)c1ccc2cccnc2c1O (centres undefined)	0.6	1.2	23	-0.21	74*	9
Cc1cccc(-c2noc(CN(C(=O)C(c3ccccc3)c3ccccc3)C(C)C)n2)c1	nt	nt	-11	nt	nt	nt
CCCCc1c(O)c2ccccc2[nH]c1=O	0.055	-0.021	66	-0.051	-5	-4
O=C(CSc1nnc2c3cc(F)ccc3nc(-c3ccccc3)n12)N1CCOCC1	0.14	-0.27	14	-0.63	9	16
Nc1cccc(-c2nc3ccc(N)cc3s2)c1	-0.028	-4.7*	-36	-0.068	18	18
CC(=O)Nc1nc(SCCCc2ccccc2)n[nH]1	0.18	0.69	nt	0.23	6	5
O=C(Nc1cccc(-c2cn3cccnc3n2)c1)c1ccco1	0.041	-4*	nt	0.82	nt	12
CCOC(=O)c1cnc2ccc(OCC)cc2c1N1CCN(c2ccccc2)CC1	nt	nt	16	nt	nt	nt
COC(=O)CSC1=C(C#N)C(c2cccc(F)c2)CC(=O)N1 (centres undefined)	-1	0.16	-27	-0.54	26	2
CCCn1c(NC(=O)C2CCN(S(=O)(=O)c3cccs3)CC2)nc2ccccc21	-1.3	-0.43	0	-0.4	84*	10
O=C(Cn1cnc2sc(-c3ccccc3)cc2c1=O)NCc1ccco1	0.11	nt	nt	0.69	42*	7
CC(=O)Oc1c(S(=O)(=O)c2ccc(C)cc2)c(C)nn1C(C)(C)C	2.3*	-0.038	nt	3.5	-8	-8
CC(C)OC(=O)c1c(N)sc2c1CCCC2	1.7	11*	-16	0.54	5	15
CCC(C(=O)Nc1ccccc1OC)n1c(C(=O)OC)cc2ccsc21 (centres undefined)	0.12	nt	nt	-0.22	4	12
O=C(c1cn(-c2ccccc2)nc1-c1ccncc1)n1nnc2ccccc21	-1.5	12*	nt	0.73	-3	6
COc1cccc(N2C(=O)C(O)=C(C(C)=O)C2c2ccc(OC)c(OC)c2)c1 (centres undefined)	0.57*	0.55	nt	0.2	nt	nt
COC(=O)c1ccc(C2CC(=O)Nc3cc(OC)c(OC)c(OC)c32)cc1 (centres undefined)	0.14	0.45	nt	-0.63	-3	13
COc1cc(NS(=O)(=O)c2ccc3c(c2)oc(=O)n3C)cc(OC)c1OC	-0.25	-2.2	40	0.41	40*	5
CC(C)C(=O)Nc1cccc(C(=O)Nc2nnc(C(C)(C)C)s2)c1	nt	nt	6	nt	nt	nt
O=C(O)c1ccc2c(c1)[C@@H]1C=CC[C@@H]1[C@H](c1ccccn1)N2	nt	-3.8*	nt	nt	1	17
CCCOC(=O)c1ccc(-n2nnnc2SCC(=O)N2CCCCC2)cc1	nt	-3.7*	-48	nt	5	26
O=C(CC1C(=O)NCCN1C(=S)Nc1ccccc1)Nc1ccc2c(c1)OCCO2 (centres undefined)	nt	nt	52	nt	nt	nt
